Paper PMC3517121 (Chembiochem : a European journal of chemical biology, 2011)
Read-outs that look alike come from different tables or passages of the source.

Experiments:
[1] = Molar absorption coefficient; format: physicochemical
Method in brief: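 Test cross-linker concentration fixed by 1H NMR in DMSO-d6 with a known concentration of 1,2-dichloroethane, comparing the DCE methylene signal with the cross-linker α-methylene signal. The NMR solution was then diluted in DMSO or in 10 mM phosphate buffer pH 7.0, and UV-Vis spectra were recorded to calculate the molar absorption coefficient.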

Solubility in water = format: physicochemical; settings: qualitative statement
[2] = cited from earlier work

O=C(CCl)Nc1ccc(N=Nc2ccc(-c3ccc(N=Nc4ccc(NC(=O)CCl)cc4)cc3S(=O)(=O)O)c(S(=O)(=O)O)c2)cc1 [BPDBS, 4,4’-bis(4-(2-chloroacetamido)phenyl)diazenylbiphenyl-2,2’-disulfonate]
molar absorption coefficient ([1]; at 360 nm in sodium phosphate buffer, pH 7.0): 45,000 M^-1cm^-1
molar absorption coefficient ([1]; at 380 nm in DMSO): 52,000 M^-1cm^-1
solubility in water (Solubility in water): water-soluble

O=C(CCl)Nc1ccc(N=Nc2ccc(-c3ccc(N=Nc4ccc(NC(=O)CCl)cc4)cc3)cc2)cc1 [BPDB, 4,4’-bis(4-(2-chloroacetamido)phenyl)diazenylbiphenyl]
molar absorption coefficient ([1]; at 400 nm in DMSO): 60,000 M^-1cm^-1

CC(=O)Nc1ccc(N=Nc2ccc(-c3ccc(N=Nc4ccc(NC(C)=O)cc4)cc3)cc2)cc1 [BPDB(r), 4,4’-bis(4-acetamidophenyl)diazenylbiphenyl]
solubility in water (Solubility in water): not soluble in water

O=C(CCl)Nc1ccc(N=Nc2ccc(NC(=O)CCl)c(S(=O)(=O)O)c2)cc1S(=O)(=O)O [BSBCA, 3,3’-bis(sulfonato)-4,4’-bis(chloroacetamide)azobenzene]
molar absorption coefficient [2]: 27,000 M^-1 cm^-1
